High-throughput results deposited in PubChem by several laboratories.
PolyA inh – blocks polyadenylation in yeast reporter cells; S. cerevisiae SKY197-pL101 polyadenylation reporter, beta-gal luminescence; efflux-impaired pdr1/pdr3 knockout yeast; score 100 = 6 SD above DMSO; activity score, % at 12 µM; 300,000 compounds, 0.02% hits; AID 1875;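 active = lowest replicate activity score at least 50, where 100 means six control SD above control mean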;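 note: yeast exposed to compound for 9 h at 30 °C; higher score means more reporter readthrough which indicates perturbed polyadenylation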
Arr AP2 block – human beta-arrestin and AP2 interaction inhibition; 340,000 compounds, 0.31% hits; inhibition, % at 10 µM; AID 504490; FITC-arrestin peptide / GST-AP2 beads, flow cytometry; AP2 beta2 appendage carries R879A mutation;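 active = inhibition above a set limit, near 3 SD of compounds lacking own fluorescence, cut at about 54% in these data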;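 note: plate controls were DMSO wells for no effect and 5 µM unlabelled arrestin peptide for full effect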
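Measured by: flow cytometry, FL1 (488/535 nm); Material: AP2 appendage R879A on GSH beads; Evaluation: percent response; Timing: pre-incubation 12 min, peptide binding 1 h, room temperature; Also added: 50 nM FITC-arrestin peptide; Medium: PBS with 0.05% Tween 20 and 0.1% BSA.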
A3G deaminase – APOBEC3G (human) deaminase inhibition; inhibition, % at 20 µM; Q9HC16; recombinant A3G, ssDNA deamination FAM/TAMRA fluorescence; 330,000 compounds, 0.28% hits;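 active = inhibition of at least 40% at 20 µM, with no more than 30% in the related APOBEC3A deaminase screen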;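 note: plate controls were DMSO wells with A3G for no effect and wells lacking A3G enzyme for full effect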
A3A deaminase – blocks human APOBEC3A ssDNA deamination; P31941; 330,000 compounds, 0.41% hits; AID 493011; recombinant A3A, FAM/TAMRA ssDNA deamination fluorescence; inhibition, % at 20 µM;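 active = at least 40% inhibition at 20 µM here, with at most 30% in a related deaminase screen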;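 note: plate controls were A3A with DMSO for no effect and wells lacking A3A enzyme for full effect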
Target sequence (P31941 whole entry, looked up): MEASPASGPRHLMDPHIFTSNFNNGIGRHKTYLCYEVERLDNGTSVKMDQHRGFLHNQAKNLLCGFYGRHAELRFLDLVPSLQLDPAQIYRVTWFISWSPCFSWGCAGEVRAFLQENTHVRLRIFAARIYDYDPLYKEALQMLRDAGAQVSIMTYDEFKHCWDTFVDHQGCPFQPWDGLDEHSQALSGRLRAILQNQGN
UCH37 inh – blocks the human deubiquitinase UCH37 | Q9Y5K5 | purified proteasome/UCH37, Ub-AMC cleavage fluorescence | inhibition, % (test concentration not listed) | 330,000 compounds, 0.33% hits | AID 588478;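 active = mean inhibition over replicate wells above about 20%, limit read from the data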;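 note: 0% = compound-free wells with enzyme and 100% = wells lacking proteasome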
Target sequence (Q9Y5K5 whole entry, looked up): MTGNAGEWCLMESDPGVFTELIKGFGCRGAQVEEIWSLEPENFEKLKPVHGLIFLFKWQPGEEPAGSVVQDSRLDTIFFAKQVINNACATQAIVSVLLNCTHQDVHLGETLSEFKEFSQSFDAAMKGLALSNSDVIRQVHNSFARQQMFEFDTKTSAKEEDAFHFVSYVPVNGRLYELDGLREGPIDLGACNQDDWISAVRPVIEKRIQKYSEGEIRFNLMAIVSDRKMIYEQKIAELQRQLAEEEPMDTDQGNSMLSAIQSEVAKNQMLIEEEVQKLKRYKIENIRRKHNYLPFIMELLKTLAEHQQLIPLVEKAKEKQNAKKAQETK
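assay system = human UCH37 enzyme supplied as purified proteasome complex | amount = proteasome at 0.15 nM in the dispensed enzyme solution | schedule = 30 min compound-proteasome preincubation then 25 min substrate reaction, room temperature | measured by = fluorescence, ex 355 nm, em 460 nm | benchmarks = no-proteasome wells (full inhibition) and compound-free wells (no inhibition)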
AHR activator – activates the human aryl hydrocarbon receptor | P35869 | 320,000 compounds, 2.5% hits | activation, % at 5 µM | AHR-responsive luciferase reporter cells, luminescence; in the data active = activation above about 47%;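 note: 0% = vehicle wells and 100% = reference agonist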
A3A conf – APOBEC3A (human) deaminase inhibition, confirmed; shares compounds with A3A deaminase; recombinant A3A, ssDNA deaminase UDG fluorescence assay; inhibition, % at 20 µM; 1,400 compounds, 63% hits;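 active = inhibition reaching a set limit, 80% of the first screen's cutoff, at 20 µM in any replicate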;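 note: plate controls were DMSO wells with A3A for no effect and wells lacking A3A enzyme for full effect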
UDG ctr A3A – inhibits UDG, flagging false APOBEC3A inhibitors; shares compounds with A3A deaminase; UDG counterscreen, FAM/TAMRA uracil oligo fluorescence; inhibition, % at 20 µM; 1,000 tested, under 10 active; AID 504714; call rule not given here
An asterisk follows results filed as active; · = no result given. Only some compounds are listed: those with a hit (about 3.4% of all), similar ones and a draw of the others.

SMILES	PolyA inh	Arr AP2 block	A3G deaminase	A3A deaminase	UCH37 inh	AHR activator	A3A conf	UDG ctr A3A
CCOc1ccccc1OCC(=O)Nc1cc(S(=O)(=O)N2CCCCC2)ccc1N1CCN(CC)CC1	15.2	-5.5	10.1	60.2*	5.3	2.6	54.6*	3.3
CCOC(=O)c1ccc2c(c1)[n+](CC)c(C)n2-c1ccccc1	-13.4	9.3	25.6	75.3*	-2.7	7.4	85.1*	2.2
COc1ccc(-n2c(=O)c3ccccc3n(CC(=O)Nc3ccccc3OC)c2=O)cc1	-11.5	0.7	-6.7	-0.5	-2.5	0.2	·	·
COc1ccc(C(=O)NC2CCN(CC(=O)N3CCCCC3)CC2)cc1	5.7	-4.1	4.4	41.4*	3.0	0.7	5.5	·
CCCCC(=NNC(=O)c1ccc(Br)o1)c1ccccc1	·	·	·	·	11.5	·	·	·
O=C(CCN1CCOCC1)NN=Cc1cc([N+](=O)[O-])ccc1OC(F)F	·	·	·	·	-1.0	·	·	·
CCOc1ncccc1C(=O)Nc1ccc(S(=O)(=O)N2CCCC2)cc1	-13.3	29.4	-6.2	-4.2	-1.9	-0.2	·	·
O=C(Nc1ccccc1C(=O)NN=Cc1ccccc1)c1ccco1	·	·	·	·	-1.0	·	·	·
CCc1nn(CCCC(=O)N2CCC(C)CC2)c(=O)c2cc3occc3n12	-9.6	5.8	-1.9	40.2*	-1.5	-1.0	-6.9	-1.2
COc1ccc(NC(=O)/C=C/c2cccc(Br)c2)cn1	-5.4	30.4	-6.7	41.4*	8.9	-10.8	15.5*	1.0
O=C(NN=Cc1ccccc1)c1ccc(N2CCCC2=O)cc1	·	·	·	·	4.8	·	·	·
Cc1ccc(CSc2nnc(SCC(=O)NN=C/C=C/c3ccccc3[N+](=O)[O-])s2)cc1	·	·	·	·	7.2	·	·	·
COc1cc(C=NNC(=S)NC2CC3CCC2C3)ccc1O (stereo unspecified)	·	·	·	·	5.3	·	·	·
O=C(/C=C\c1ccc(-c2ccccc2)o1)c1ccccc1	31.0	26.2	11.8	48.0*	-1.4	22.6	11.1*	-2.7
CCOc1cc(/C=C(\C#N)C(=O)NCC2CCCO2)ccc1OCC(N)=O (stereo unspecified)	-0.6	-14.3	13.4	50.8*	0.7	-1.9	43.3*	-2.0
CCCCCCNC(=O)c1cc(-c2ccco2)nc2ccccc12	8.5	47.6	20.9	61.6*	-235.4	9.0	54.1*	-0.1
COc1cc(C=NNC(=O)c2ccncc2)ccc1OC(C)=O	·	·	·	·	7.1	·	·	·
Clc1cccc(Cl)c1CONC=Nc1ncnc2sccc12	·	·	·	·	2.4	·	·	·
CN1C(=O)/C(=C/c2ccc(OCc3ccc(F)cc3)cc2)N(C)C1=S	-22.5	11.8	-5.3	-3.8	4.1	-2.0	·	·
CCc1ccc[n+](-c2[nH]c(=O)sc2C=N/N=C(\[O-])c2cccnc2)c1	·	·	·	·	17.9	·	·	·
CCOc1ccccc1NC(=S)N1CCN(c2ccc(OC)cc2)CC1	5.0	-19.5	-3.5	83.3*	4.3	-1.8	-9.2	-2.9
Cc1ccc(-c2n[nH]c(=S)n2N=Cc2cccn2C)cc1	·	·	·	·	4.9	·	·	·
COc1cccc2c1C(=O)c1c(O)c3c(c(O)c1C2=O)C[C@](O)(C(C)=O)C[C@H]3O[C@@H]1C[C@@H](N)[C@@H](O)[C@@H](C)O1	18.2	32.1	24.0	50.3*	7.3	64.5*	41.5*	·
CC(C)(C)NC(=O)CSc1nc2ccc(NC(=O)CSc3nnc(N)s3)cc2s1	-0.2	-9.5	-2.6	47.7*	·	-2.3	68.8*	3.9
S=c1[nH]nc(C2COc3ccccc3O2)o1 (stereo unspecified)	-4.0	19.6	-5.3	0.5	-2.2	-0.2	·	·
SMILES	PolyA inh	Arr AP2 block	A3G deaminase	A3A deaminase	UCH37 inh	AHR activator	A3A conf	UDG ctr A3A
O=C(NN=Cc1ccsc1)C1CC1	·	·	·	·	5.8	·	·	·
O=C1CCc2cc(S(=O)(=O)Nc3ccccc3F)ccc2N1	·	-10.4	5.9	98.8*	4.9	-0.6	0.1	·
CC(=O)c1cccc(NC(=S)NC(=O)c2ccccc2Cl)c1	10.5	4.7	-8.1	-4.3	3.2	16.8	·	·
Cn1cccc1C=NNC(=O)C12CC3CC(CC(C3)C1)C2	·	·	·	·	3.6	·	·	·
CN1CCN(S(=O)(=O)c2cccc(C(=O)Nc3cc(C(F)(F)F)ccc3N3CCCCC3)c2)CC1	-2.9	-5.3	10.6	44.1*	-9.3	3.3	18.4	·
COc1ccc(S(=O)(=O)NN=Cc2ccccc2F)cc1	·	·	·	·	2.1	·	·	·
O=C(O)c1ccc2c(c1)C(=O)N(CCC1=CCCCC1)C2=O	-19.0	1.0	-1.7	0.4	2.6	1.6	·	·
COc1cc(C(=O)N/N=C(\c2ccccc2)c2ccccn2)cc(OC)c1OC	-30.3	3.2	0.4	-2.6	·	24.7	·	·
CCCCc1nnc(NC(=O)c2cccc(S(=O)(=O)N3CCN(C)CC3)c2)s1	8.1	3.1	20.6	58.1*	6.2	4.7	20.2	·
CCN1/C(=C/c2cccc[n+]2C)Sc2ccc(OC)cc21	-10.6	-21.0	15.0	53.2*	·	0.4	86.5*	-2.2
Cc1onc(-c2ccccc2Cl)c1C(=O)Nc1ccc(Cl)cn1	-0.6	-5.8	15.5	59.7*	-0.1	-2.0	0.7	·
CCn1nc(NC(C)=O)c2cc3cccc(C)c3nc21	-7.3	-41.9	14.1	76.5*	-42.4	20.1	64.5*	-3.5
CCCC(C)C(=O)Nc1nc(C)c(-c2csc(Nc3cc(Cl)ccc3C)n2)s1 (stereo unspecified)	-3.6	17.3	22.5	-1.7	-0.7	40.7	·	·
COC(=O)C1=C(C)N(Cc2ccccc2)C(=NCc2cc(OC)c(OC)c(OC)c2)N[C@H]1c1ccc(Br)cc1	·	-3.2	18.1	46.1*	1.2	-0.6	60.5*	-9.7
C[N+](C)(C)CCCCCCC(=O)/C=N/O	-3.8	7.0	15.1	61.2*	·	-0.4	67.1*	5.3
O=S(=O)(NN=Cc1ccccc1OCc1ccc(Cl)cc1)c1ccccc1	·	·	·	·	3.3	·	·	·
COc1ccc(OC)c(-c2csc(NC(=O)COC(=O)C3CCC3)n2)c1	·	-6.9	-1.5	21.1	3.8	-1.6	·	·
COc1ccc(C=NN2CCN(c3ccc(Cl)cc3)CC2)cc1O	·	·	·	·	4.9	·	·	·
CC(C)(C)OC(=O)N1CC(O)CC1C(=O)OCC(=O)c1ccc(Cl)cc1 (stereo unspecified)	5.2	-4.6	4.6	41.8*	3.0	2.1	2.5	·
Clc1cccc(-c2sc(Nc3ccccc3)n[n+]2-c2ccccc2)c1Cl	0.6	0.1	-10.6	-0.9	6.0	5.3	·	·
Cc1cc(NN=Cc2ccc(O)cc2O)c2ccccc2n1	·	·	·	·	-11.5	·	·	·
CCN1C(=NCCCCO)N[C@@H](c2cccc(F)c2)C(C(=O)OC)=C1C	16.0	-1.6	5.9	50.6*	-3.2	0.5	58.5*	-0.4
